Screening results (PubChem)
CXCR6 block: CXCR6 (human) receptor inhibition. O00574. inhibition, % at 20 µM. hit rate 0.36% among 360,000. CHO-K1 PathHunter CXCR6 beta-arrestin, luminescence; in the data active = inhibition above about 34%, passing the limit was not always enough;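 also: antagonist mode with CXCL16 agonist at 10 nM final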
EBI2 block: EBI2 (human) antagonism | hit rate 0.81% among 360,000 | P32249 | EBI2 beta-arrestin recruitment, luminescence, 7a,25-OHC stimulated | inhibition, % at 5 µM; in the data active = inhibition above about 38%;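 also: enzyme fragment complementation signal reports receptor beta-arrestin coupling in cells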
APJ antag: antagonists of human APJ apelin receptor; P35414; CHO-K1 APJ beta-arrestin complementation, luminescence; inhibition, % at 20 µM; hit rate 0.32% among 330,000; AID 2521;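 active = inhibition above about 40% at 20 µM, limit read from the data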;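 also: cells challenged with 10 nM apelin-13 agonist together with compound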
Target sequence (P35414 whole entry, looked up): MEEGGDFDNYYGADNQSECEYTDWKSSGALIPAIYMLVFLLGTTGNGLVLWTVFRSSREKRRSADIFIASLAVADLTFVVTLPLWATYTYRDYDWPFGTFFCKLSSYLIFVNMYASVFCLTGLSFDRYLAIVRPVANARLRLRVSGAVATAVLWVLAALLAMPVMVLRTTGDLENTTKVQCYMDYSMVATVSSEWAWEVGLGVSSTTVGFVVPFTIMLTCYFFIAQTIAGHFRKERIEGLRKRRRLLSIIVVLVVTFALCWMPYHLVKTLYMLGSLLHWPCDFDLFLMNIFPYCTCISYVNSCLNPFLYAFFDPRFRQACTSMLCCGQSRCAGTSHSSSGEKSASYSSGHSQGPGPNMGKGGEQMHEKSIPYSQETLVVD
APJ agonist: APJ receptor agonism. P35414. CHO-K1 APJ PathHunter beta-arrestin, luminescence; 0% DMSO wells, 100% apelin. activation, % at 20 µM. hit rate 0.11% among 330,000. AID 2520;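 active = activation more than six SD over the plate average, tested at 20 µM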
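Material: engineered CHO-K1 APJ arrestin reporter cells; amount: 1000 CHO-K1 reporter cells seeded per well; incubation: compound stimulation 90 min at 25 °C, detection 60 min; signal: luminescent beta-gal fragment complementation, chemiluminescent substrate; read-out basis: APJ agonist activity; controls: DMSO-only wells as negative, 10 nM Apelin-13 as positive control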
CCR6 antagonist: CCR6 (human) receptor antagonism. CHO-K1 CCR6 PathHunter beta-arrestin, luminescence, CCL20-stimulated. AID 493098. inhibition, % at 20 µM. hit rate 0.49% among 340,000. P51684;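 active = compounds whose inhibition of the agonist-driven luminescence signal at 20 µM reaches about 50%, limit read from the data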;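 also: cells stimulated with CCL20 at 14 nM final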
EBI2 conf: confirmation of human EBI2 receptor antagonists; shares compounds with EBI2 block; EBI2 beta-arrestin luminescence, 7a,25-OHC antagonism; inhibition, % at 5 µM; hit rate 29% among 2,400; AID 651997;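 active = inhibition of at least 50%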
EBI2 agonist: EBI2 agonism counter-screen; shares compounds with EBI2 block; EBI2-expressing cells, agonist mode, luminescence, 60 min; 0% vehicle, 100% 7α,25-dihydroxycholesterol control; activation, % at 5 µM; 2,400 tested, under 10 active;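 active = activation of at least 50%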
bGal cs: inhibits E. coli beta-galactosidase, counter-screen for EBI2 antagonists; shares compounds with EBI2 block; purified beta-galactosidase, luminescent Galacton Star, 15 min; inhibition, % at 5 µM; hit rate 1% among 2,400; AID 652176;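 active = replicate-average signal at least 3 plate SD below neutral wells, shown as high inhibition, flagging enzyme-inhibiting false positives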;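 also: higher means stronger loss of beta-gal luminescence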
Of the large screens only hits and unclear results are named; the others gave an inactive call (follow-up assays come after a bar, where shown). This is a sample that favours compounds with a hit; in the whole collection about 1.5% have one here.

Cc1cc(Br)ccc1OCC(=O)NNC(=O)CCc1ccccc1	none
N#Cc1c(NC(=O)c2cccc(S(=O)(=O)Nc3ccc(C(=O)O)cc3)c2)sc2c1CCCC2	none
NC(=N\N=Cc1ccccc1)/C(N)=N/N=Cc1ccccc1	EBI2 block 48.5 (no result: APJ antag, APJ agonist) | EBI2 conf inactive | EBI2 agonist inactive | bGal cs inactive
CCOc1ccc(NC(=S)Nc2cc(-c3ccccc3)[nH]n2)cc1	EBI2 block 42 | EBI2 conf inactive | EBI2 agonist inactive | bGal cs inactive
O=C(Nc1ccc(C(=O)N2CCOCC2)cc1)c1ccc([N+](=O)[O-])cc1	none
COc1ccccc1N1CCN(C(=O)COc2ccc(C)cc2Br)CC1	EBI2 block 50 | EBI2 conf inactive | EBI2 agonist inactive | bGal cs inactive
Cc1ccc(CNC(=O)c2ccc(S(=O)(=O)N3CCCCC3)cc2)cc1	EBI2 block 64 | EBI2 conf inactive | EBI2 agonist inactive | bGal cs inactive
Cc1cccc(C(=O)Nc2ccccc2SCC(=O)Nc2ccc(C)c(Cl)c2)c1	none
CCOC(=O)C1CCCN(C(=O)COc2ccc(C(=O)c3ccccc3)cc2)C1 (stereo unspecified)	none
O=C1C[C@@H]2c3c(cccc3CN1Cc1ccc(Cl)cc1)C[C@@H](O)[C@H]2O	none (no result: APJ antag, APJ agonist)
O=C(NNc1ccc([N+](=O)[O-])cc1)c1ccco1	none
COc1ccc(OC)c(CCNC(=O)c2ccc(CS(=O)Cc3ccc(Cl)cc3)o2)c1 (stereo unspecified)	none
COc1ccc(C(=O)NNC(=O)CSc2nnc(C(C)C)n2C)cc1	none
O=C(CN1CCC(n2nnc3cc(C(F)(F)F)ccc32)CC1)NCc1cccs1	EBI2 block 58.0 | EBI2 conf inactive | EBI2 agonist inactive | bGal cs inactive
CC1=C(C(=O)N(C(C)C)C(C)C)CC(CC(=O)NCCN2CCOCC2)C(=O)N1CCC1=CCCCC1 (stereo unspecified)	none (no result: APJ antag, APJ agonist, CCR6 antagonist)
Cc1nnc(SCC(=O)Nc2sc3c(c2C(N)=O)CCC(C)C3)[nH]c1=O (stereo unspecified)	none
CCCS(=O)(=O)N1CCN(C(=O)c2ccc(-c3ccccc3)cc2)CC1	EBI2 block 73 | EBI2 conf inactive | EBI2 agonist inactive | bGal cs inactive
O=C1CN(N=Cc2ccco2)C(=O)N1	none (no result: APJ antag, APJ agonist)
COc1ccc(/C=C2\SC(c3ccc(C)cc3)=NC2=O)cc1OC	none
COc1ccccc1N1CCN(C(=O)/C=C/c2ccccc2)CC1	EBI2 block 84 | EBI2 conf 59 | EBI2 agonist inactive | bGal cs inactive
COc1ccc(C(=O)/C=C/c2ccc(OC(=O)c3cc(OC)c(OC)c(OC)c3)cc2)cc1	EBI2 block 45 | EBI2 conf inactive | EBI2 agonist inactive | bGal cs inactive
S=C(NCc1ccco1)N1CCN(c2nc(-c3ccccc3)cs2)CC1	none
COc1ccc(S(=O)(=O)N2CCN(C(=S)NCCc3ccccc3)CC2)cc1	none
CC(=O)N(Cc1ccco1)c1nc(C(=O)Nc2ccc(Cl)cc2)c(C)s1	EBI2 block 61.2 | EBI2 conf inactive | EBI2 agonist inactive | bGal cs inactive
C#CCOCCOCCOCCNc1nc(N2CCN(C(=O)C([C@@H](C)CC)n3cc(C(N)COC(=O)C(F)(F)F)nn3)CC2)nc(N2CCN(C(=O)C([C@@H](C)CC)n3cc(C(N)CC(C)C)nn3)CC2)n1 (stereo partly specified)	none (no result: CXCR6 block, EBI2 block)
O=C(COc1ccc2ccccc2c1)N1CCN(C(=O)c2ccc([N+](=O)[O-])cc2)CC1	EBI2 block 94 | EBI2 conf 76 | EBI2 agonist inactive | bGal cs inactive
Oc1ccccc1/C=N/Nc1nn[nH]n1	none
OC1CCN(c2c3c(nc4cc(-c5ccc(Cl)cc5)nn24)CCC3)CC1	EBI2 block 44 | EBI2 conf inactive | EBI2 agonist inactive | bGal cs inactive
Cc1nc(CS(=O)(=O)c2ccc(Cl)cc2)cc(Sc2ccccc2Cl)n1	EBI2 block 70.6 | EBI2 conf inactive | EBI2 agonist inactive | bGal cs inactive
O=C(COc1ccc2ccccc2c1)Nc1ccc(S(=O)(=O)N2CCCCCC2)cc1	EBI2 block 55.9 | EBI2 conf inactive | EBI2 agonist inactive | bGal cs inactive
CCOC(=O)c1cc(-c2ccccc2)sc1N	EBI2 block 46 | EBI2 conf 59 | EBI2 agonist inactive | bGal cs inactive
CCN(CC)c1ccc(C=C2C(=O)OC3(CCCCC3)OC2=O)cc1	none
N#Cc1cc2c(nc1SCC(=O)Nc1sc3c(c1C#N)CCC3)CCCCCC2	EBI2 block 46.9 | EBI2 conf inactive | EBI2 agonist inactive | bGal cs inactive
CCOc1ccc(NC(=S)Nc2ccccc2C2(C)CC2)cc1	EBI2 block 60 | EBI2 conf inactive | EBI2 agonist inactive | bGal cs inactive
O=C(COc1ccccc1)Nc1ccccc1N1CCCCC1	EBI2 block 45.3 | EBI2 conf inactive | EBI2 agonist inactive | bGal cs inactive
O=C1CC(C(=O)N2CCN(S(=O)(=O)c3cccc(F)c3)CC2)CN1Cc1ccccc1Cl (stereo unspecified)	EBI2 block 62 | EBI2 conf inactive | EBI2 agonist inactive | bGal cs inactive
O=C1N[C@@H](Cc2c[nH]c3ccccc23)COC(=O)[C@@H](Cc2ccc(F)cc2)CC/C=C/C[C@@H]1CC(=O)N(CCO)Cc1ccccc1	none
NS(=O)(=O)c1cccc(NC(=O)COC(=O)/C=C/c2nc3ccccc3s2)c1	none
O=c1nc2onnc2c(C=NO)[nH]1	none (no result: APJ antag, APJ agonist)
O=C(CN1C(=O)C2CCCCC2C1=O)OCC(=O)c1ccc(F)cc1 (stereo unspecified)	none
COc1ccc(C2CC(c3ccccc3)=NN2C(=O)CCCC(=O)O)cc1 (stereo unspecified)	none
CCOc1ccc(NC(=S)NC(=O)Cc2ccccc2)cc1	none
NS(=O)(=O)c1ccc(N/N=C/c2ccc(O)cc2O)c([N+](=O)[O-])c1	EBI2 block 42.7 | EBI2 conf inactive | EBI2 agonist inactive | bGal cs inactive
O=[N+]([O-])c1ccc2c(c1Nc1ccccc1Cl)=NC1(CCCCC1)N=2	EBI2 block 63.4 | EBI2 conf inactive | EBI2 agonist inactive | bGal cs inactive
CSCC[C@H](NC(=O)C(C)Oc1ccc(Cl)cc1)c1nc2ccccc2[nH]1 (stereo partly specified)	none
COc1cccc(C2=CC(=O)C[C@H](c3ccc(Cl)cc3)C2)c1OC	EBI2 block 62 | EBI2 conf inactive | EBI2 agonist inactive | bGal cs inactive
COc1ccc(NCC(O)COc2ccc(C(C)(C)C)cc2)cc1 (stereo unspecified)	EBI2 block 70 | EBI2 conf 52 | EBI2 agonist inactive | bGal cs inactive
